ChEMBL document CHEMBL5331127, “Discovery of ARD-2051 as a Potent and Orally Efficacious Proteolysis Targeting Chimera (PROTAC) Degrader of Androgen Receptor for the Treatment of Advanced Prostate Cancer” (J Med Chem, 2023)

Experiments:
[1] = Drug concentration in ICR mouse plasma at 10 mg/kg, po measured after 24 hrs; assay type: ADME, organism-based
Outline: (§1)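 Mice given a single 10 mg/kg dose by oral gavage, 3 mice per time point. Plasma drug levels measured at 1, 3, 6 and 24 h; mean ± SD reported.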

LNCaP = experiment: Growth inhibition in human LNCaP cells incubated for 4 days by WST-8 assay relative to control; assay type: functional; conditions: time 4 day
Outline: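 LNCaP cells grown in RPMI 1640 with 10% FBS, treated for 4 days. Viability read by WST-8 assay.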

[2] = Drug concentration in ICR mouse plasma at 10 mg/kg, po measured after 3 hrs; assay type: ADME, organism-based; outline: as §1
[3] = Drug concentration in ICR mouse plasma at 10 mg/kg, po measured after 1 hr; assay type: ADME, organism-based; outline: as §1
[4] = Drug concentration in ICR mouse plasma at 10 mg/kg, po measured after 6 hrs; assay type: ADME, organism-based; outline: as §1
VCaP = experiment: Growth inhibition in human VCaP cells incubated for 4 days by WST-8 assay relative to control; assay type: functional; conditions: time 4 day
Outline: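 VCaP prostate cancer cells (ATCC) were maintained in DMEM with Glutamax plus 10% fetal bovine serum at 37 °C, humidified 5% CO2. They were exposed to compound for 4 days, and viability was then read by WST-8 colorimetric assay following the kit instructions.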

Androgen receptor = target: T1, Androgen receptor (Homo sapiens, UniProt P10275); experiment: Displacement of Fluormone AL Green from androgen receptor LBD (unknown origin) incubated for 4 hrs by fluorescence polarization assay
T1 sequence (P10275 whole entry): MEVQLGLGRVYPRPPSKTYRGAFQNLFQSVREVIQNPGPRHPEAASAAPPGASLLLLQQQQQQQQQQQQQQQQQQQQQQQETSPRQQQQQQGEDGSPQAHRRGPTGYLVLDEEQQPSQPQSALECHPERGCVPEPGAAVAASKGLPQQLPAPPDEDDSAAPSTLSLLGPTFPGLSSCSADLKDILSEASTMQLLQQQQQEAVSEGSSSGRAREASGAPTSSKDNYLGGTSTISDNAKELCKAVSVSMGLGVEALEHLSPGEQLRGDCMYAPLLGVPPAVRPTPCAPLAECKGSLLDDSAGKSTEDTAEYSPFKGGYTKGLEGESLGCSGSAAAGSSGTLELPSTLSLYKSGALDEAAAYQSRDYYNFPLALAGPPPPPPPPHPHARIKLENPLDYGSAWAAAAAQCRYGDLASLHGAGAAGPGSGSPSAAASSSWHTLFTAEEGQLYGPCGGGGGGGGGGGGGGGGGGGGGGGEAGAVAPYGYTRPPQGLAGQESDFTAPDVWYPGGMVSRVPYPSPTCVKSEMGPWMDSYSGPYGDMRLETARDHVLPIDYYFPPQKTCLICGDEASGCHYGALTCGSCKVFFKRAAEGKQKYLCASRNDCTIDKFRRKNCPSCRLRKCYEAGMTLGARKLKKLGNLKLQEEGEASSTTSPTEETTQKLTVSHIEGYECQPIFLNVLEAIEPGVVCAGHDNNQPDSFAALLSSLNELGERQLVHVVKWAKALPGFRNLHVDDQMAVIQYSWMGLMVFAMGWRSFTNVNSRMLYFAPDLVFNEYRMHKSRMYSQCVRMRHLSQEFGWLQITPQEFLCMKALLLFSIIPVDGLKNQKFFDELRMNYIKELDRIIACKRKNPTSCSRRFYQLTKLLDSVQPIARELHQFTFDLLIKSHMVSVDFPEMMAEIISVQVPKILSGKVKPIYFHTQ

[5] = target: T2, Androgen receptor (Homo sapiens) (UniProt P10275); experiment: Displacement of Fluormone AL Green from androgen receptor LBD (unknown origin) at 1 uM incubated for 4 hrs by fluorescence polarization assay relative to control
T2 sequence (whole entry): T1 sequence (P10275 whole entry)

Structure (SMILES): N#Cc1ccc(O[C@H]2CC[C@H](NC(=O)c3ccc(N4CCC(CN5CCN(c6cc7c(cc6F)C(=O)N(C6CCC(=O)NC6=O)C7=O)CC5)CC4)nn3)CC2)cc1Cl (stereo partly specified) [BAVDEGALUTAMIDE]
- concentration at 24 h [1]: 70 ng/mL
- Imax (LNCaP): 90%
- concentration at 3 h [2]: 124 ng/mL
- concentration at 1 h [3]: 55 ng/mL
- concentration at 6 h [4]: 110 ng/mL
- Imax (VCaP): 88%

Structure (SMILES): CN1CCN(c2ccc(C(=O)N3CCC4(CC3)CCN(c3ccc(C#N)c(Cl)c3)C4)cc2)CC1
- IC50 (Androgen receptor): 800 nM

Structure (SMILES): CN1CCN(C(=O)c2ccc(N3CCC4(CC3)CCN(c3ccc(C#N)c(Cl)c3)C4)cc2)CC1
- IC50 (Androgen receptor): 78 nM

Structure (SMILES): N#Cc1ccc(N2CCC3(CCN(c4ccccc4)CC3)C2)cc1Cl
- inhibition [5]: 30%
- IC50 (Androgen receptor): > 1000 nM

Structure (SMILES): N#Cc1ccc(N2CCC3(CCN(C(=O)c4ccccc4)CC3)C2)cc1Cl
- IC50 (Androgen receptor): 1700 nM
